NR2E3 ag-1 = human photoreceptor-specific nuclear receptor agonism; Q9Y5X4; CHO-S Gal4-NCOR/VP16-NR2E3 two-hybrid, luciferase; inhibition of corepressor binding, % at 3.98 µM; hit rate 0.35% among 360,000; AID 602229;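 active = inhibition above the mean of all tested compounds plus 3 SD, cut at about 70% in these data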;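 note: 0% = DMSO with NR2E3 transfected cells and 100% = cells lacking NR2E3 construct; higher means lower luciferase signal from less NR2E3 corepressor binding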
NR1D1 modulator = modulators of human Rev-erb alpha DNA binding; AID 1259318; Rev-erbα–FITC-DNA binding, fluorescence polarization, 90 min; hit rate 0.79% among 370,000; P20393; activity, % at 10 µM;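 active = activity above about 14%, limit read from the data; passing the limit was not always enough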;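 note: 0% = DMSO wells with 35 nM protein and 100% = DMSO wells with 750 nM protein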
Neddyl block = cullin neddylation inhibition; TR-FRET cullin neddylation, biochemical; P61081+Q13564; hit rate 0.58% among 360,000; calls only at 25 µM; in the data active = inhibition above about 36%
Target sequence (P61081 whole entry, looked up): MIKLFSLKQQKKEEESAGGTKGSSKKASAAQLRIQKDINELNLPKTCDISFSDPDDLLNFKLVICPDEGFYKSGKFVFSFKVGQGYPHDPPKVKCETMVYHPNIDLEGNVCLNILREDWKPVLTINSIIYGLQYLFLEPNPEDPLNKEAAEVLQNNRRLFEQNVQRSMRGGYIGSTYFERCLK
Target sequence (Q13564 whole entry, looked up): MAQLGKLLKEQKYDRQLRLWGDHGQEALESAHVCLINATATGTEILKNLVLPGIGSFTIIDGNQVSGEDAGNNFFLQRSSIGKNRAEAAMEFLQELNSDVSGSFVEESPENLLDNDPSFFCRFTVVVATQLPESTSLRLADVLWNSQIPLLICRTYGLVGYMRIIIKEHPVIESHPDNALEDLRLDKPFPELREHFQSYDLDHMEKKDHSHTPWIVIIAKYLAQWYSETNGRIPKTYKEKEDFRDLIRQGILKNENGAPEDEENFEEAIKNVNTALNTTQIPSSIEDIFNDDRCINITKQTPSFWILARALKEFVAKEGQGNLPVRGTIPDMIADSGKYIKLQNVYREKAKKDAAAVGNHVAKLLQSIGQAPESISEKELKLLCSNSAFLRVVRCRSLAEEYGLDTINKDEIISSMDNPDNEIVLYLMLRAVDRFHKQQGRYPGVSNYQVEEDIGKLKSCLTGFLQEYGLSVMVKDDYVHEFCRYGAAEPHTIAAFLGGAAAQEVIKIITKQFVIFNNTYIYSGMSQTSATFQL
NR2E3 ag-2 = activates human photoreceptor nuclear receptor NR2E3 | Q9Y5X4 | GST-NR2E3/biotin-RetCOR TR-FRET, 1536-well | inhibition of corepressor binding, % at 4.78 µM | hit rate 0.12% among 320,000 | AID 2300;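 active = percent inhibition above the cutoff of mean plus 3 SD of all tested compounds, set per screening campaign, cut at about 20% in these data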;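 note: 0% = DMSO wells and 100% = biotin wells as full block of FRET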
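System: GST-tagged NR2E3 plus biotinylated RetCOR corepressor; Buffer or medium: pH 7.5 Tris-based buffer; Probe or stimulus: RetCOR corepressor, biotinylated, 7 nM; Doses: compound at 4.8 µM, single dose; Schedule: 5 h incubation at 4 °C; Technique: time-resolved FRET; Evaluation: percent inhibition of TR-FRET ratio; Replication: one well per compound, singlicate testing.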
PG9 Ab binder = small molecules binding HIV-1 gp120 antibody PG9 | TR-FRET gp120-PG9 antibody binding | inhibition, % at 6.7 µM | hit rate 0.43% among 360,000 | AID 624416; in the data active = inhibition above about 8.5%
Rev-erbA confirm = confirmation of modulators of human Rev-erb alpha DNA binding; hit rate 61% among 3,000; AID 1259319; shares compounds with NR1D1 modulator; Rev-erb alpha FITC-DNA binding, fluorescence polarization, 90 min; activation, % at 25 µM;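 active = activation at or above a set limit, or at least 3 SD above the negative control mean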;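 note: 0% = 35 nM protein with DMSO and 100% = 750 nM protein high control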
RORg counter = affects RORgamma DNA binding in a Rev-erb alpha counter-screen | purified RORgamma protein-FITC-DNA binding, fluorescence polarization | shares compounds with NR1D1 modulator | hit rate 8% among 910 | IC50, µM;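 active = Compounds whose fitted half-maximal concentration for disrupting protein-DNA binding is below 10 micromolar; the record names Rev-erb in its text, so the target is in doubt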
Starred values were filed as active, the others as inactive; i = inactive; / = no result given. Hits are enriched below; roughly 2% of the tested compounds scored in any of these assays.

SMILES | NR2E3 ag-1 | NR1D1 modulator | Neddyl block | NR2E3 ag-2 | PG9 Ab binder | Rev-erbA confirm | others
Cc1ccc(N2CCN(C(CCc3ccccc3)C(=O)Nc3c(C)cccc3C)CC2)cc1 (stereo not given) | / | 2 | i | / | 0 | /
C=CCN1[C@H](C)COc2cc(N3CCSCC3)ccc2S1(=O)=O | / | -4 | / | / | / | /
O=C(NC1CCCCCC1)c1cc2ccccc2oc1=O | 4 | 0 | i | 3 | -3 | /
Cc1ccc2nsnc2c1S(=O)(=O)N(Cc1ccco1)Cc1cc2cccc(C)c2[nH]c1=O | -26 | 26* | i | -1 | / | 14
CCc1ccccc1N(C)S(=O)(=O)c1ccc2[nH]cc(C(=O)N3CCc4ccccc43)c(=O)c2c1 | 13 | 45* | i | 5 | 0 | 27*
NS(=O)(=O)c1ccc(CCNC(=O)c2ccc(Cn3c(=O)[nH]c4ccccc4c3=O)cc2)cc1 | -15 | 19* | i | -3 | 8 | 1
COc1ccc(OC)c(NC(=O)c2sc3nc(Cc4ccccc4)cc(C(F)(F)F)c3c2N)c1 | -12 | 82* | i | 1 | -1 | 29*
COc1ccc(NC(=O)CSc2nc3ccccc3cc2Cc2ccccc2)cc1 | -1 | 27* | i | 8 | 4 | 22*
Cn1c(=O)c2c(nc(SCC(=O)c3cccs3)n2Cc2ccc(F)cc2)n(C)c1=O | -8 | 133* | i | 2 | 1 | 100* | RORg counter=>40
N#CCCN(CCC#N)S(=O)(=O)c1ccc(C(=O)Nc2nc(-c3ccccc3)c(C(=O)c3ccccc3)s2)cc1 | -33 | 189* | i | 2 | 1 | 177* | RORg counter=4.1*
CC(=O)CSc1nc2cc3c(cc2cc1C#N)OCCO3 | -131 | 20* | i | 0 | -7 | 20*
Nc1ncn([C@@H]2O[C@H](CO)[C@H](O)C2O)c(=O)n1 (stereo not given in full) | / | 0 | / | / | / | /
COc1ccc(OC)c(NC(=O)c2cc3oc4ccccc4c3cc2O)c1 | 2 | 41* | i | 2 | 1 | 15
C#CCNC(=O)C[C@@H]1C(=O)N(CC=C)/C2=C/CCCCC[C@]21C(=O)OCC | / | 2 | / | / | / | /
CCN1C(=O)/C(=C\N2CCN(c3ccc(F)cc3)CC2)SC1=S | -16 | 213* | i | 2 | 4 | 251* | RORg counter=i
COc1ccccc1NC(=O)c1sc2ncn(Cc3cccc(C)c3)c(=O)c2c1C | -8 | 55* | i | 5 | 6 | 54* | RORg counter=1.1*
CC(=O)Nc1ccc(Nc2cc(C)nc3c(-c4ccc(Cl)cc4)c(C)nn23)cc1 | -10 | 19* | i | -1 | 0 | 7
COCc1cn([C@H]2C[C@@H]3O[C@H](CO)CC[C@@H]3O[C@@H]2CCc2ccc(-c3ccc(OC)cc3)cc2)nn1 | / | 2 | / | / | / | /
Cc1ccc(NC(=O)c2ccc3nsnc3c2)c(Cl)c1 | -155 | 27* | i | -6 | -4 | 16
CCOC(=O)c1sc(NC(=S)NC(=O)c2ccc(OC)cc2)nc1C | -31 | 83* | i | -3 | 0 | 65* | RORg counter=>40
O=C(C1=NN[C@@H]2C(=O)N(Cc3ccccc3)C(=O)[C@H]12)c1ccc([N+](=O)[O-])cc1 | 3 | 16* | i | 0 | 0 | 4
CCOC(=O)C1=CCN(S(=O)(=O)c2ccc(Cl)cc2)C1c1cccc(Cl)c1 (stereo not given) | / | -2 | / | / | 0 | /
CCCCN1C(=O)/C(=C2/Sc3ccccc3N2C)S/C1=N\c1ncn[nH]1 | -3 | 72* | i | -1 | -2 | 1
CCCCS(=O)(=O)N1CCCc2nc(C)c(C)cc21 | / | -6 | / | / | 0 | /
COc1ccc(C(=O)N=c2sc3ccccc3n2C)cc1 | -157 | 52* | i | 2 | 2 | 23*
SMILES | NR2E3 ag-1 | NR1D1 modulator | Neddyl block | NR2E3 ag-2 | PG9 Ab binder | Rev-erbA confirm | others
CCOC(=O)Cc1csc(NC(=O)CSc2nc(-c3ccccc3)c(C#N)c(=O)[nH]2)n1 | -8 | -1 | i | 12 | 0 | /
COc1ccc(/C=C2/SC(=O)N(CCC(=O)Nc3ccc(C)cc3)C2=O)cc1OC | / | 30* | / | 6 | -1 | 25*
C=CCNC(=O)Cc1c(OC)ccc2cc(Br)ccc12 | 23 | 5 | i | 6 | 8 | /
CCn1c(SCC(=O)c2ccc(-c3ccccc3)cc2)nnc1-c1ccc(C(C)(C)C)cc1 | / | -4 | / | / | / | /
COc1ccc(NC(=O)CCSc2cc(C)c3ccccc3n2)cc1 | 4 | 1 | i | 5 | -1 | /
CCOC(=O)c1sc(Nc2nc(C)cc(OC)n2)nc1C | 7 | 15* | i | -3 | 2 | 6
NCCCC[C@H](N)C(=O)O | / | -1 | / | / | / | /
CN1/C(=C\C=C2/C(=O)Oc3ccccc3C2=O)C(C)(C)c2ccccc21 | / | 59* | / | 0 | -2 | 53* | RORg counter=>40
CC(C)CC1NC(=O)N(CC(=O)Nc2ccc3c(c2)OCCO3)C1=O (stereo not given) | -29 | 5 | i | 0 | -1 | /
COc1ccc(C(=O)N/N=C/c2ccc(OC)c(COc3ccc(F)cc3)c2)cc1 | -2 | -5 | i | -2 | -1 | /
CCOC(=O)N1CCN(c2c(-c3ccccc3)c3cc(Cl)ccc3[nH]c2=O)CC1 | 32 | 33* | i | 6 | 1 | -1
CCOC(=O)c1c(-c2cccs2)csc1NC(=O)c1ccco1 | -42 | 36* | i | 1 | -2 | 11
O=C(NC1CCCCC1)N(CCN1CCCC1)Cc1cc2cc3c(cc2[nH]c1=O)OCCO3 | -30 | / | i | 1 | / | /
Cc1cc2n(n1)C(c1ccc3c(c1)OCO3)Nc1c(C)cccc1-2 (stereo not given) | -23 | 10 | / | -2 | 0 | /
CCOC(=O)c1sc(NC(=O)c2ccccc2OCC)nc1C | -45 | 36* | i | 2 | -1 | 4
COc1ccc(/C=C2\SC(=S)N(CCCC(=O)Nc3cc(C)on3)C2=O)cc1OC | 2 | 4 | i | 3 | 0 | /
CC(C)(C)c1ccc(SC2=C[C@@]3(O)CC[C@@H](O)[C@@](Sc4ccc(C(C)(C)C)cc4)(C2=O)[C@H]3O)cc1 | 31 | 33* | i | / | -13 | 21*
Cn1c2ccccc2c(=O)c2c(=O)n(CCCc3ccccc3)cnc21 | / | -3 | / | / | / | /
COC(=O)c1ccsc1NC(=O)c1ccc(Cl)s1 | -12 | 20* | i | 2 | -2 | -2
CC(NC(=O)c1cccc(S(=O)(=O)N2CCCCCC2)c1)c1ccccc1 (stereo not given) | -14 | -4 | i | 2 | -1 | /
Cc1[nH]nc2c1C(c1ccccc1)C1=C(CC(C)(C)CC1=O)N2 (stereo not given) | -6 | -3 | i | 0 | -1 | /
CCOC(=O)N1CCN(c2ncnc3c2oc2nc(C(C)C)c4c(c23)CCC4)CC1 | -25 | 45* | i | 0 | 3 | 84* | RORg counter=>40
COc1ccccc1-n1cnc2sc(-c3ccccc3)cc2c1=O | -28 | 20* | i | 0 | 1 | 5
C[C@@H]1CN([C@@H](C)CO)C(=O)CCCn2nncc2CO[C@@H]1CN(C)S(=O)(=O)c1ccccc1 | -3 | 5 | i | / | -3 | /
NC1=NC(=O)/C(=C/c2ccccc2OS(=O)(=O)c2ccccc2)S1 | 4 | 7 | i | 0 | 1 | /
COc1ccccc1C=NNC(=O)CSc1nc2ccccc2n1Cc1ccc(Cl)cc1 | / | -6 | / | / | / | /
